From paper PMC10603355 (Journal for Immunotherapy of Cancer, 2023)

Columns and labels:
[1] = test system: splenocytes of HHDII/DR1 mice (T-cell IFNγ response); assay: IFNγ ELISpot on splenocytes of peptide-immunized HLA-A2 transgenic; assay type: in vivo, mouse; details: for Modification specificity of IFNγ response (Hcit versus wt peptide): HHDII/DR1 and HHDII mice immunized with long Hcit peptide (figure 2A); for Effect of CD4 or CD8 blocking antibody on IFNγ response, ex vivo: HHDII/DR1 mice immunized with long Hcit peptide, 20 µg/mL anti-CD4 or anti-CD8 (figure 1C); for IFNγ response after immunization with wt peptide: HHDII/DR1 mice, tested against wt or Hcit peptides (figure 2B)
Summary of the method: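 HHDII/DR1 or HHDII mice get 25 µg peptide s.c. (stock 1 mg/mL in 20% DMSO/PBS) with 5 µg each CpG ODN 1826 and monophosphoryl lipid A in PBS on days 1, 8 and 15. Spleens taken day 21. 5×10^5 splenocytes/well in quadruplicate are restimulated with peptide for 40 h at 37°C, 5% CO2. IFNγ spots are counted automatically and reported as mean spots/million splenocytes per mouse; n=3 per group.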

HLA-A2 on T2 cells = assay: T2 binding assay; assay type: cell-based, human; details: different peptide concentrations; three independent experiments (figure 3C,D)
Summary of the method: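 T2 cells (2×10^6/mL) are incubated overnight at 37°C with peptide (dilutions prepared at 400, 40 and 4 µg/mL before mixing) and recombinant human β2-microglobulin (prepared at 800 ng/mL). Brefeldin A is added for 1 h before anti-HLA-A2 FITC staining and flow cytometry. Binding is taken as median fluorescence intensity; three independent experiments, two-way ANOVA.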

B16 HHDII melanoma cells = assay: In vivo antitumor study, B16 HHDII tumor in HHDII mice; details: aggressive mouse B16 melanoma model, peptide vaccination
Summary of the method: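 HHDII mice receive 5×10^4 B16 HHDII cells s.c. on day 1, then peptide plus CpG/MPLA adjuvant on days 4, 8 and 11. In depletion arms, anti-CD4 (GK1.5) or anti-CD8 (2.43) is given i.p., 500 µg day 4 and 300 µg days 8 and 11. Tumours are checked twice weekly, with euthanasia near 15 mm diameter; n=5–10 per group.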

Substance | Modification specificity of IFNγ response (Hcit versus wt peptide) [1] | Effect of CD4 or CD8 blocking antibody on IFNγ response, ex vivo [1] | IFNγ response after immunization with wt peptide [1] | other results
LEQQN-Hcit-MLET- Hcit-WSLLQQQ- Hcit-T [Cyk8 112-132Hcit] | strong modification specific responses | either anti-CD8 or anti-CD4 antibody significantly reduced the immune response |  | 
Aldo 204–219wt: wild type (native) long aldolase A peptide (YVTEKVLAAVYKALSD; UniProt P04075 204-219, looked up, fragment) |  |  | failed to stimulate detectable IFNγ immune responses | 
Cyk8 112–132wt: wild type (native) long cytokeratin 8 peptide (LEQQNKMLETKWSLLQQQKTA; UniProt P05787 112-132, looked up, fragment) |  |  | failed to stimulate detectable IFNγ immune responses | 
YVTE-Hcit-VLAAVY-Hcit-ALSD [Aldo 204-219Hcit] | strong modification specific responses | not affected by either of the blocking antibody |  | 
VLAAVY-Hcit-AL [Aldo 209-217Hcit] |  |  |  | IFNγ response to short peptide in mice immunized with the long Hcit peptide ([1]; HHDII/DR1 mice immunized with Aldo 204-219Hcit or Cyk8 112-132Hcit (figure 2C)): strong responses; HLA-A2 binding affinity of Hcit peptide compared with corresponding wt peptide (HLA-A2 on T2 cells): higher binding affinity; survival (B16 HHDII melanoma cells): at least 50%
